Results published in ChEMBL document CHEMBL1687729, “Intracellular activity of antibiotics in a model of human THP-1 macrophages infected by a Staphylococcus aureus small-colony variant strain isolated from a cystic fibrosis patient: pharmacodynamic evaluation and comparison with isogenic normal-phenotype and revertant strains” (Antimicrob Agents Chemother, 2009).
≈ marks a conversion by molar mass, not a printed value. Calls of active or inactive are those of the source. No cut-off for these calls is given here.

Legend:
[1] = test system: Staphylococcus aureus; test: Antibacterial activity against normal phenotype Staphylococcus aureus at pH 7.4 after 24 hrs by broth microdilution method
[2] = test system: Staphylococcus aureus; test: Antibacterial activity against revertant Staphylococcus aureus at pH 7.4 after 24 hrs by broth microdilution method
[3] = test system: Staphylococcus aureus; test: Antibacterial activity against Staphylococcus aureus SCV isolated from cystic fibrosis patient in cation-adjusted MH 2 broth at pH 5.5 after 48 hrs by broth microdilution method; type: functional
Summary of the method: (§1)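 MIC by CLSI broth microdilution in cation-adjusted MH II broth adjusted to pH 5.5. Readings were taken at 48 h for the SCV and at 24 h for the normal-phenotype strain.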

[4] = test system: Staphylococcus aureus; test: Antibacterial activity against Staphylococcus aureus SCV isolated from cystic fibrosis patient at pH 7.4 after 48 hrs by broth microdilution method in absence of thymidine; type: functional
Summary of the method: (§2)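 MIC by CLSI broth microdilution in cation-adjusted MH II broth. For oritavancin, 0.002% polysorbate-80 was added and non-tissue-culture-treated plates were used to limit binding to plastic. Plates were read at 24 h for normal and revertant strains and at 48 h for the SCV. Where stated, the SCV was tested with 100 mg/liter thymidine. Growth was aerobic.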

[5] = test system: Staphylococcus aureus; test: Antibacterial activity against normal phenotype Staphylococcus aureus in cation-adjusted MH 2 broth at pH 5.5 after 24 hrs by broth microdilution method; type: functional; summary of the method: as §1
[6] = test system: Staphylococcus aureus; test: Antibacterial activity against Staphylococcus aureus SCV isolated from cystic fibrosis patient at pH 7.4 after 48 hrs by broth microdilution method in presence of thymidine; type: functional; summary of the method: as §2
[7] = test system: Staphylococcus aureus; test: Antibacterial activity against Staphylococcus aureus SCV isolated from cystic fibrosis patient infected in human THP-1 cells assessed as log reduction of intracellular CFU level after 24 hrs in presence of thymidine; type: functional, organism-based
Summary of the method: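 SCV-infected THP-1 macrophages are exposed 24 h after phagocytosis to antibiotic, with 100 mg/liter thymidine added to the culture medium together with the drug. Read-out is change in log CFU per mg cell protein from the initial inoculum. Data are means ± SD, n = 3; significance by ANOVA with Tukey's test.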

[8] = (§3) Fraction unbound in human plasma
[9] = (§4) Cmax in human plasma; type: ADME, organism-based; details: plasma
[10] = test system: Staphylococcus aureus; test: Antibacterial activity against Staphylococcus aureus SCV isolated from cystic fibrosis patient in cation-adjusted MH 2 broth assessed as log reduction of extracellular CFU after 5 hrs; type: functional
Summary of the method: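 Broth exposure to total drug levels mimicking human serum Cmax, same concentrations as the intracellular assay, for 5 or 24 h. Medium is CA-MH broth, with 0.002% polysorbate-80 when oritavancin is tested. Samples are plated on brain heart infusion agar and incubated 48 h before SCV colonies are counted. Read-out is Δlog CFU/ml from the initial inoculum.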

[11] = test system: Staphylococcus aureus; test: Antibacterial activity against normal phenotype Staphylococcus aureus in infected in human THP-1 cells assessed as log reduction of extracellular CFU level after 24 hrs; type: functional, organism-based
[12] = test system: Staphylococcus aureus; test: Antibacterial activity against revertant Staphylococcus aureus infected in human THP-1 cells assessed as log reduction of extracellular CFU level after 24 hrs; type: functional, organism-based
[13] = test system: Staphylococcus aureus; test: Antibacterial activity against Staphylococcus aureus SCV isolated from cystic fibrosis patient infected in human THP-1 cells assessed as log reduction of intracellular CFU after 72 hrs; type: functional
Summary of the method: (§5)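 THP-1 macrophages are infected with the SCV strain, then extracellular bacteria are eliminated after phagocytosis. Drug is added at total concentrations mimicking human serum Cmax for 5, 24 or 72 h. Lysates are plated on brain heart infusion agar and counted after 48 h. Read-out is Δlog CFU/mg cell protein from the postphagocytosis inoculum; no drug-free control is run at 72 h.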

[14] = test system: Staphylococcus aureus; test: Antibacterial activity against Staphylococcus aureus SCV isolated from cystic fibrosis patient infected in human THP-1 cells assessed as log reduction of intracellular CFU after 5 hrs; type: functional; summary of the method: as §5
[15] = test system: Staphylococcus aureus; test: Antibacterial activity against Staphylococcus aureus SCV isolated from cystic fibrosis patient infected in human THP-1 cells assessed as log reduction of intracellular CFU after 24 hrs; type: functional
[16] = test system: Plasma; test: as §3
[17] = test system: Plasma; test: as §4; type: ADME, organism-based; details: in vivo

Compound | MIC [1] [µg/mL] | MIC [2] [µg/mL] | MIC [3] [µg/mL] | MIC [4] [µg/mL] | MIC [5] [µg/mL] | MIC [6] [µg/mL] | Activity [7] | fraction unbound [8] | Cmax [9] [ng/mL] | log10cfu [10] | Activity [11] | Activity [12] | log10cfu [13] | log10cfu [14] | log10cfu [15] | Fu [16] [%] | Cmax [17] [ng/mL]
CCCCCCCCCC(=O)N[C@@H](Cc1c[nH]c2ccccc12)C(=O)N[C@H](CC(N)=O)C(=O)N[C@@H](CC(=O)O)C(=O)N[C@@H]1C(=O)NCC(=O)N[C@@H](CCCN)C(=O)N[C@@H](CC(=O)O)C(=O)N[C@H](C)C(=O)N[C@@H](CC(=O)O)C(=O)NCC(=O)N[C@H](CO)C(=O)N[C@@H]([C@H](C)CC(=O)O)C(=O)N[C@@H](CC(=O)c2ccccc2N)C(=O)O[C@@H]1C | 0.125 (≈ 0.0771 µM) | 0.25 (≈ 0.154 µM) | 0.25 (≈ 0.154 µM) | 0.125 (≈ 0.0771 µM) | 0.125 (≈ 0.0771 µM) | 0.25 | Active | 0.1 | 57000 | – | – | – | – | – | – | – | –
CCC[C@@H]1C[C@@H](C(=O)N[C@@H]([C@H]2O[C@H](SC)[C@H](O)[C@@H](O)[C@H]2O)[C@H](C)Cl)N(C)C1 [CLINDAMYCIN] | 0.125 (≈ 0.294 µM) | 0.125 (≈ 0.294 µM) | 1 (≈ 2.35 µM) | 0.125 (≈ 0.294 µM) | 1 (≈ 2.35 µM) | 0.125 | Active | 0.1 | 4000 | 2 | – | – | – | – | – | – | –
CC(=O)O[C@H]1C[C@@]2(C)[C@@H](C[C@@H](O)[C@H]3[C@@]4(C)CC[C@@H](O)[C@@H](C)[C@@H]4CC[C@@]32C)/C1=C(\CCC=C(C)C)C(=O)O [FUSIDIC ACID] | 0.125 (≈ 0.242 µM) | 0.06 (≈ 0.116 µM) | 0.03 (≈ 0.0581 µM) | 0.03 (≈ 0.0581 µM) | 0.125 (≈ 0.242 µM) | 0.03 | Active | 0.05 | 30000 | 1 | Active | Active | – | – | – | – | –
CC(=O)NC[C@H]1CN(c2ccc(N3CCOCC3)c(F)c2)C(=O)O1 [LINEZOLID] | – | – | – | – | – | – | Active | 0.31 | 16000 | 1 | – | – | – | – | – | – | –
COc1c(N2C[C@@H]3CCCN[C@@H]3C2)c(F)cc2c(=O)c(C(=O)O)cn(C3CC3)c12 [MOXIFLOXACIN] | 0.25 (≈ 0.623 µM) | 0.125 (≈ 0.311 µM) | 2 (≈ 4.98 µM) | 0.125 (≈ 0.311 µM) | 2 (≈ 4.98 µM) | 0.125 | Active | – | 4000 | – | – | – | 1 | 1 | – | – | –
CN[C@H](CC(C)C)C(=O)N[C@H]1C(=O)N[C@@H](CC(N)=O)C(=O)N[C@H]2C(=O)N[C@H]3C(=O)N[C@H](C(=O)N[C@H](C(=O)O)c4cc(O)cc(O)c4-c4cc3ccc4O)[C@H](O[C@H]3C[C@](C)(N)[C@@H](O)[C@H](C)O3)c3ccc(c(Cl)c3)Oc3cc2cc(c3O[C@@H]2O[C@H](CO)[C@@H](O)[C@H](O)[C@H]2O[C@H]2C[C@](C)(NCc3ccc(-c4ccc(Cl)cc4)cc3)[C@@H](O)[C@H](C)O2)Oc2ccc(cc2Cl)[C@H]1O [ORITAVANCIN] | 0.03 (≈ 0.0167 µM) | 0.015 (≈ 0.00837 µM) | 0.125 (≈ 0.0697 µM) | 0.015 (≈ 0.00837 µM) | 0.03 (≈ 0.0167 µM) | 0.015 | Active | 0.12 | 25000 | – | – | – | 1 | 1 | 2.5 | – | –
Cc1onc(-c2ccccc2)c1C(=O)N[C@@H]1C(=O)N2[C@@H]1SC(C)(C)[C@@H]2C(=O)O [OXACILLIN] | 0.5 (≈ 1.25 µM) | 0.25 (≈ 0.623 µM) | 0.015 (≈ 0.0374 µM) | 0.125 (≈ 0.311 µM) | 0.03 (≈ 0.0747 µM) | 0.25 | Active | 0.07 | 64000 | – | Active | Active | – | – | – | – | –
CO[C@H]1/C=C/O[C@@]2(C)Oc3c(C)c(O)c4c(O)c(c(/C=N/N5CCN(C)CC5)c(O)c4c3C2=O)NC(=O)/C(C)=C\C=C\[C@H](C)[C@H](O)[C@@H](C)[C@@H](O)[C@@H](C)[C@H](OC(C)=O)[C@@H]1C [RIFAMPIN] | 0.002 (≈ 0.00243 µM) | 0.0005 (≈ 0.000608 µM) | 0.0005 (≈ 0.000608 µM) | 0.0005 (≈ 0.000608 µM) | 0.0002 (≈ 0.000243 µM) | 0.002 | Active | 0.15 | 18000 | – | – | – | 2 | 1 | – | – | –
CCCCCCCCCCNCCN[C@@]1(C)C[C@H](O[C@H]2[C@H](Oc3c4cc5cc3Oc3ccc(cc3Cl)[C@@H](O)[C@@H](NC(=O)[C@@H](CC(C)C)NC)C(=O)N[C@@H](CC(N)=O)C(=O)N[C@H]5C(=O)N[C@H]3C(=O)N[C@H](C(=O)N[C@H](C(=O)O)c5cc(O)c(CNCP(=O)(O)O)c(O)c5-c5cc3ccc5O)[C@H](O)c3ccc(c(Cl)c3)O4)O[C@H](CO)[C@@H](O)[C@@H]2O)O[C@@H](C)[C@H]1O [TELAVANCIN] | 0.125 (≈ 0.0712 µM) | 0.125 (≈ 0.0712 µM) | 0.125 (≈ 0.0712 µM) | 0.125 (≈ 0.0712 µM) | 0.125 (≈ 0.0712 µM) | 0.125 | Active | 0.07 | 90000 | – | – | – | – | – | – | – | –
CN(C)c1cc(NC(=O)CNC(C)(C)C)c(O)c2c1C[C@H]1C[C@H]3[C@H](N(C)C)C(O)=C(C(N)=O)C(=O)[C@@]3(O)C(O)=C1C2=O [TIGECYCLINE] | 0.125 (≈ 0.213 µM) | 0.125 (≈ 0.213 µM) | 0.125 (≈ 0.213 µM) | 0.125 (≈ 0.213 µM) | 0.125 (≈ 0.213 µM) | 0.125 | Active | 0.2 | 1000 | 1 | – | – | – | – | – | – | –
CN[C@H](CC(C)C)C(=O)N[C@H]1C(=O)N[C@@H](CC(N)=O)C(=O)N[C@H]2C(=O)N[C@H]3C(=O)N[C@H](C(=O)N[C@H](C(=O)O)c4cc(O)cc(O)c4-c4cc3ccc4O)[C@H](O)c3ccc(c(Cl)c3)Oc3cc2cc(c3O[C@@H]2O[C@H](CO)[C@@H](O)[C@H](O)[C@H]2O[C@H]2C[C@](C)(N)[C@H](O)[C@H](C)O2)Oc2ccc(cc2Cl)[C@H]1O [VANCOMYCIN] | – | – | – | – | – | – | Active | 0.5 | 50000 | – | Active | Active | – | – | – | – | –
GENTAMICIN [listing 1 of 2 here] | – | – | – | – | – | – | – | – | – | – | – | – | – | – | – | 100 | 18000
GENTAMICIN [listing 2 of 2 here] | – | – | 4 | 0.125 | 8 | 0.125 | Active | – | – | – | – | – | – | – | – | – | –
